From PubChem BioAssay
A selection: hits, their analogues and other compounds. The true share with any hit is near 3.1%.
OX1R antag-1: antagonists of human orexin 1 receptor (OX1R). O43613. OX1R-expressing cells, FRET antagonist read-out. inhibition, % at 6.6 µM. actives 1.8% (n = 330,000). AID 485270; in the data active = inhibition mostly above about 38%, no sharp cut-off; inactive = mostly below about 40%
Target sequence (O43613 whole entry, looked up): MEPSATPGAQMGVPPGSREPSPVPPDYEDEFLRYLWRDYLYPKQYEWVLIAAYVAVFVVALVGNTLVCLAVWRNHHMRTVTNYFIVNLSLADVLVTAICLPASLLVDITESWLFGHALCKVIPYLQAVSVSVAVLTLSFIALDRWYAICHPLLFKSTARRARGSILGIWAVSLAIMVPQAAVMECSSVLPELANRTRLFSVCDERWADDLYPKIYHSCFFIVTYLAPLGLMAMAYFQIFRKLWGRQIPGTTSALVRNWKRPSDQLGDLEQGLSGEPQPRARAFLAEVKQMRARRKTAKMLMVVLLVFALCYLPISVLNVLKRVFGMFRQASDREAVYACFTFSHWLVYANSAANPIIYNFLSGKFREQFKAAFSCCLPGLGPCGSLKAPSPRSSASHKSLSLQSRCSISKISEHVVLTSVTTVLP
GPR7 antagonist: antagonists of human GPR7 (neuropeptides B/W receptor 1); actives 1.1% (n = 290,000); P48145; GPR7-expressing cells, fluorescence antagonist assay; inhibition, % at 4.4 µM; in the data active = inhibition above about 16%, passing the limit was not always enough;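 also: cells stimulated with the agonist NPW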
Target sequence (P48145 whole entry, looked up): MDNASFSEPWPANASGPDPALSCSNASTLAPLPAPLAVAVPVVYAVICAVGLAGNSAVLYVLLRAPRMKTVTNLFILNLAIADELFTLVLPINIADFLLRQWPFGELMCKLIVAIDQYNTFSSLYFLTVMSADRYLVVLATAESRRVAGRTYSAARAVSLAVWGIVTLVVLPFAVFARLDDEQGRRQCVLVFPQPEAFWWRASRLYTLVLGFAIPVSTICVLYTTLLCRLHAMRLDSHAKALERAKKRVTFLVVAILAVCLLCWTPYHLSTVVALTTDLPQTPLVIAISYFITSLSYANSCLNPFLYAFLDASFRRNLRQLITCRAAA
CHO parental Ca: counter-screen: ATP calcium response change in parental CHO cells; parental CHO-K1, ATP-induced calcium, Fluo-8 fluorescence; inhibition, % at 5.6 µM; actives 0.63% (n = 330,000); AID 463079;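 active = inhibition above that plate's mean sample inhibition plus 3 SD, cut at about 26% in these data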
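Test system: untransfected parental CHO cell line. Compound: one dose, 5.6 µM nominal. Detection: intracellular calcium via Fluo-8 no-wash fluorescent dye. Measure: % inhibition. Benchmarks: ATP-challenged DMSO wells low, unchallenged DMSO wells high.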
OX1R antag-2: blocks the human orexin 1 receptor | O43613 | actives 0.43% (n = 330,000) | CHO/OX1R cells, Fluo-8 calcium fluorescence, orexin A | inhibition, % at 5 µM;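 active = inhibition above its plate's threshold, mean inhibition of all tested compounds on the plate plus 3 SD, cut at about 37% in these data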
GalR3 antagonist: blocks the human galanin receptor 3; O60755; HEK293 GalR3-CNG cAMP membrane potential fluorescence; galR3 body fused to GalR1 C-terminus; inhibition, % at 3 µM; actives 0.44% (n = 360,000); AID 651719;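 active = inhibition above the screen-wide average plus 3 SD, cut at about 13% in these data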;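 also: forskolin and galanin both at EC90 stimulate the cells; cAMP rise reported by CNG channel membrane potential dye signal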
Each line names hits and unclear results; the compound was inactive in the other large screens.

Cc1cccc(Nc2ncnc3c2cnn3C)c1	none
CN(CCOc1ccccc1)CC(=O)Nc1cc([N+](=O)[O-])ccc1Cl	OX1R antag-1 62
CCCCNC(=O)C1CCCN1S(=O)(=O)c1cccc2nsnc12 (centres undefined)	none
CCCCCOc1ccc(Br)cc1CSC(=N)N	GPR7 antagonist 71.7, GalR3 antagonist 19.3 (no result: OX1R antag-1, CHO parental Ca, OX1R antag-2)
O=S(=O)(NCCc1ccccc1)c1cccc2nsnc12	none
NC(Cc1ccc(C(F)(F)F)cc1)c1csc(Nc2nncc3ccccc23)n1 (centres undefined)	none (no result: OX1R antag-1, GPR7 antagonist, CHO parental Ca, OX1R antag-2)
COc1ccccc1NC(=O)Nc1nnc(-c2ccco2)s1	OX1R antag-1 31.8 (no result: GalR3 antagonist)
O=C(NC[C@@H]1CCCO1)c1cccc2c1C(=O)c1ccc(Cl)cc1S2(=O)=O	OX1R antag-1 45 (no result: GPR7 antagonist)
CC1CCN(C(=O)c2ccc([N+](=O)[O-])o2)CC1	OX1R antag-1 44
CCOC(=O)NC(NC(=S)Nc1ccc(OCC)cc1)C(Cl)(Cl)Cl (centres undefined)	none
Cc1cc(C(=O)CSc2nc3ccc(Cl)cc3[nH]2)c(C)n1Cc1ccco1	OX1R antag-1 45.4 (no result: GPR7 antagonist)
O=C1c2cccc3c([N+](=O)[O-])ccc(c23)C(=O)N1CCc1ccccn1	none
CCOCCOC(=O)c1[nH]c2c(c1C)C(=O)CC(c1ccc(OC)c(OC)c1)C2 (centres undefined)	none
Cc1cc(S(=O)(=O)c2ccc([N+](=O)[O-])cn2)ccc1Br	CHO parental Ca 55 (no result: GPR7 antagonist)
Oc1cccc(Nc2c3ccccc3nc3ccccc23)c1	none
CC1CCCC(NC(=O)C2CCCN2S(=O)(=O)c2cccc3nsnc23)C1C (centres undefined)	OX1R antag-1 70.6
Cc1ccc(C(=O)O)cc1NC(=O)C1CCCN1S(=O)(=O)c1cccc2nsnc12 (centres undefined)	OX1R antag-1 51.5
Nc1c(Cl)cc(N=Nc2ccccc2)cc1Cl	none (no result: OX1R antag-1, GPR7 antagonist, CHO parental Ca, OX1R antag-2)
Fc1ccc(CNc2nc(-c3ccccc3)nc3ccccc23)cc1	none (no result: OX1R antag-1, CHO parental Ca, OX1R antag-2)
Cc1nnc(N/N=C/c2ccc(-c3ccc(Br)cc3)o2)n1N	OX1R antag-1 39.6
c1ccc(CN2CCN(c3ncnc4c3[nH]c3ccccc34)CC2)cc1	CHO parental Ca 46.3, GalR3 antagonist 60.1
CCOC(=O)c1nn(-c2ccc(C)c(Cl)c2)c(=O)c(C#N)c1C	none
O=C(NCc1cccnc1)[C@@H]1CC=C[C@@H]2CCN(Cc3ccc(Cl)c(Cl)c3)C(=O)[C@@H]21	none (no result: GPR7 antagonist)
O=[N+]([O-])c1ccc(S(=O)(=O)N2CCN(c3ccc(N4CCOCC4)nn3)CC2)cc1	OX1R antag-1 45.7 (no result: GPR7 antagonist)
Cc1sc2ncnc(NCC3(N4CCOCC4)CCCCC3)c2c1C	none
CCOC(=O)c1c(C)[nH]c2c1cc(O)c1ccccc12	OX1R antag-1 43
COC(=O)C1=C(C)NC(=S)NC1c1ccc(-c2cc(Cl)ccc2Cl)o1 (centres undefined)	OX1R antag-1 55.5
CCOC(=O)c1c(-c2ccccc2)nnn1-c1nc(OCC)nc(N2CCCCC2)n1	CHO parental Ca 52.1
COc1ccc(-c2ccc3c(c2)S(=O)(=O)c2cccc(C(=O)NC[C@@H]4CCCO4)c2C3=O)cc1OC	OX1R antag-1 37 (no result: GPR7 antagonist)
COc1ccccc1OCCSc1nc2ccccc2n1CCC(=O)O	OX1R antag-1 66.6
COc1ccc(C(=O)N2CCCCC2c2cc(C(=O)NCc3ccccc3)no2)cc1 (centres undefined)	none (no result: OX1R antag-1, GPR7 antagonist, CHO parental Ca, OX1R antag-2)
O=C(Nc1ccccc1Br)C1CCCN1S(=O)(=O)c1cccc2nsnc12 (centres undefined)	OX1R antag-1 56.3
COc1cccc(N2CCN(c3ncnc4c3[nH]c3ccccc34)CC2C)c1 (centres undefined)	OX1R antag-1 112.2, CHO parental Ca 89.0, OX1R antag-2 91.1
O=C(NN1c2ccccc2CCc2ccccc21)c1ccccc1Br	OX1R antag-1 66.3
CCCCn1nnc(NC(=O)c2ccc([N+](=O)[O-])cc2Cl)n1	OX1R antag-1 64.2
CN(CCCNC(=O)CSc1cc(=O)n(C)c2cc(Cl)ccc12)Cc1ccccc1	GPR7 antagonist 21
COC(=O)C1=C(N)N(c2ccccc2C(F)(F)F)C2=C(C(=O)CCC2)C1c1ccc2c(c1)OCO2 (centres undefined)	CHO parental Ca 47.9
O=C(OCCCOC(=O)c1ccc([N+](=O)[O-])o1)c1ccc([N+](=O)[O-])o1	OX1R antag-1 52.9 (no result: GPR7 antagonist)
Cc1noc(C)c1S(=O)(=O)Nc1ccc(C(=O)N2CCN(c3cccc(Cl)c3)CC2)cc1	CHO parental Ca 33, OX1R antag-2 56
CCOc1ccc(C2CC(c3cccc(Cl)c3)n3nc(N)nc3N2)cc1 (centres undefined)	none
Cc1cccc(C(=O)Nc2sc3c(c2C(=O)O)CCC3)c1	none
O=c1[nH]c(-c2ccccc2)cn1C1CCN(Cc2ccc(-c3nc4ccc(Br)cc4nc3-c3ccccc3)cc2)CC1	none (no result: OX1R antag-1, GPR7 antagonist, CHO parental Ca, OX1R antag-2)
O=C(NCCc1ccccc1)c1cccc2c1C(=O)c1ccc(N3CCOCC3)cc1S2(=O)=O	none (no result: GPR7 antagonist)
Cc1csc2ncnc(N3CCN(S(=O)(=O)c4cccc(C(F)(F)F)c4)CC3)c12	OX1R antag-1 56, CHO parental Ca 59
Clc1ccc2[nH]c3c(NCCCN4CCOCC4)ncnc3c2c1	GPR7 antagonist 20
CCOC(=O)/C(C#N)=C/Nc1ccccc1OC(F)(F)F	CHO parental Ca 45
Cc1sc2ncnc(NCc3ccccc3)c2c1C	CHO parental Ca 34.5
CCCCC[C@H](C)N1C[C@H](COCc2ccccc2)Oc2cc(N3CC[C@@H](N(C)C)C3)ccc2S1(=O)=O	none (no result: OX1R antag-1, GPR7 antagonist, CHO parental Ca, OX1R antag-2)
O=C(COC(=O)c1ccc([N+](=O)[O-])s1)Nc1ccc(F)cc1	OX1R antag-1 42 (no result: GPR7 antagonist)
C=CCCC(=O)N1C[C@H]2CON(C)[C@H]2C[C@H]1c1ccc(-n2ccnc2)cc1	none (no result: OX1R antag-1, GPR7 antagonist, CHO parental Ca, OX1R antag-2)
O=C1/C(=C/c2ccccc2)Nc2ccccc21	CHO parental Ca 35.7, OX1R antag-2 50.3
Oc1ccccc1C=NCCN1CCN(CCN=Cc2ccccc2O)C1c1ccccc1O (centres undefined)	none (no result: OX1R antag-1, GPR7 antagonist, CHO parental Ca, OX1R antag-2)
Cn1c(=O)cc(SCC(=O)NCCC2=CCCCC2)c2ccc(Cl)cc21	none
Cc1ccc2nc3c(cc2c1)CN(Cc1ccco1)C(=NCC1CCCO1)S3 (centres undefined)	none
O=[N+]([O-])c1c(Nc2ccccc2)ccc2nonc12	OX1R antag-1 64
O=C(COC(=O)c1ccc(O)cc1)NC1CCCCCCC1	none (no result: OX1R antag-1, GPR7 antagonist, CHO parental Ca, OX1R antag-2)
CCCCc1c(-c2ccccc2OC)ncn1Cc1cc(F)ccc1F	none (no result: OX1R antag-1, GPR7 antagonist, CHO parental Ca, OX1R antag-2)
COC(=O)c1c(C)[nH]c(C(=O)C(C)OC(=O)C2CC(=O)N(CCc3ccccc3)C2)c1C (centres undefined)	none (no result: GPR7 antagonist)
